These results are taken from ChEMBL document CHEMBL1122873, “Acetoxy-substituted 1,1,2-triphenylbut-1-enes with antiestrogenic and mammary tumor inhibiting properties” (1985).

In assay [1] the target is T1, Estrogen receptor (Bos taurus) (UniProt Q9XSB5+P49884). In words: Relative displacement of [3H]estradiol from calf uterine estrogen receptor. The format is protein assay. A digest of the protocol:
(§1)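 Calf uterine cytosol was incubated with 1×10⁻⁹ M [³H]estradiol and five or six competitor concentrations for 16 h at 4 °C. Dextran-coated charcoal removed unbound ligand (90 min, 4 °C), and supernatant radioactivity was counted. The 50% displacement concentration was read from a semilog plot. RBA = [E2]/[I] × 100.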

Assay [2] has as its target T2, Estrogen receptor (Mus musculus) (UniProt O08537+P19785). Description: Estrogenic activity in immature mouse using Uterine weight test at 1 ug dose. The format is functional. A digest of the protocol: (§2)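 Immature female NMRI mice (10–12 g, 20 days old at start, 10 per group) got the compound sc daily for 3 consecutive days in 0.1 mL olive oil. Uteri were removed 24 h after the last injection, fixed in Bouin's solution, dried and weighed. Uterine growth stimulation is the estrogenic read-out.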

The target of assay [3] is T2, Estrogen receptor (Mus musculus). In words: Estrogenic activity in immature mouse using Uterine weight test at 50 ug dose. The format is functional. A digest of the protocol: as §2
For assay [4] the target is unchanged. Description: Estrogenic activity in immature mouse using Uterine weight test at 5 ug dose. The format is functional. The gist of the method:
as §2

Assay [5] has the same target. In words: Antiestrogenic activity in immature mouse Uterine weight test at 100 ug dose. The format is functional. A digest of the protocol:
(§3)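 Antiestrogenic read-out is inhibition of estrone-stimulated uterine growth, given as % inhibition. Immature female NMRI mice (10–12 g, 20 days old, 10 per group) received the compound sc daily for 3 days in 0.1 mL olive oil. Uteri were taken 24 h after the last dose, Bouin-fixed, dried and weighed.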

Assay [6] has the same target. In words: Antiestrogenic activity in immature mouse Uterine weight test at 25 ug dose. The format is functional. A digest of the protocol: as §3
Assay [7] shares this target. In words: Antiestrogenic activity in immature mouse Uterine weight test at 5 ug dose. The format is functional. A digest of the protocol: as §3
Assay [8] has as its system Mus musculus. In words: In vivo inhibition of hormone-dependent MXT mammary tumor in BDF1 mouse at 8.0 mg/kg dose. The format is functional. A digest of the protocol: (§4)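 Transplantable hormone-dependent MXT tumor pieces (1 per animal) were implanted in BDF1 mice, then randomized into groups of 10. Dosing was sc three times weekly (Mon/Wed/Fri) in olive oil (0.1 mL/mouse) from day 1 after transplantation for 6 weeks, at equimolar doses. Read-out is tumor weight T/C % versus solvent control (mean of 10); significance α ≤ 0.05.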

Assay [9] deals with T2, Estrogen receptor (Mus musculus). In words: In vivo uterotrophic effect in hormone-dependent MXT mammary tumor bearing BDF1 mice at 8.0 mg/kg dose. The format is functional, organism-based. The arrangement: dose 8 mg/kg. The gist of the method: (§5)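 Uterotrophic effect was measured in the same MXT tumor-bearing BDF1 mice (groups of 10). They were dosed sc three times weekly in olive oil (0.1 mL/mouse) for 6 weeks from day 1 after transplantation. Read-out is T/C % of uterotrophic effect versus solvent control after 6 weeks (mean of 10); significance α ≤ 0.05.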

Assay [10] has the same target. In words: Estrogenic activity in immature mouse using Uterine weight test at 250 ug dose. The format is functional. The gist of the method: as §2
The subject of assay [11] is Mus musculus. In words: In vivo inhibition of hormone-dependent MXT mammary tumor in BDF1 mouse at 5.4 mg/kg dose. The format is functional. The gist of the method:
as §4

For assay [12], the system named is Mus musculus. In words: In vivo inhibition of hormone-dependent MXT mammary tumor in BDF1 mouse at 12 mg/kg dose. The format is functional. A digest of the protocol:
as §4

Assay [13] addresses T2, Estrogen receptor (Mus musculus). In words: In vivo uterotrophic effect in hormone-dependent MXT mammary tumor bearing BDF1 mice at 12 mg/kg dose. The format is functional, organism-based. The arrangement: dose 12 mg/kg. A digest of the protocol:
as §5

Assay [14] has the same target. Description: Estrogenic activity in immature mouse using Uterine weight test at 25 ug dose. The format is functional. A digest of the protocol: as §2
The target is the same in assay [15]. Description: Estrogenic activity in immature mouse using Uterine weight test at 10 ug dose. The format is functional. A digest of the protocol:
as §2

The target is the same in assay [16]. Description: Antiestrogenic activity in immature mouse Uterine weight test at 1 ug dose. The format is functional. The gist of the method:
as §3

The target in assay [17] is T1, Estrogen receptor (Bos taurus). Description: Tested in vitro for its binding affinity against Estrogen receptor. The format is protein assay. The gist of the method: as §1
Assay [18] concerns the target T2, Estrogen receptor (Mus musculus). Description: Antiestrogenic activity in immature mouse Uterine weight test at 25 ug dose.
For assay [19], the system named is Mus musculus. Description: In vivo inhibition of hormone-dependent MXT mammary tumor in BDF1 mouse at 11.3 mg/kg dose. The format is functional. The gist of the method:
as §4

Assay [20] addresses T2, Estrogen receptor (Mus musculus). In words: Estrogenic activity in immature mouse using Uterine weight test at 0.5 ug dose. The format is functional. A digest of the protocol: as §2

T2 sequence (O08537 whole entry, looked up): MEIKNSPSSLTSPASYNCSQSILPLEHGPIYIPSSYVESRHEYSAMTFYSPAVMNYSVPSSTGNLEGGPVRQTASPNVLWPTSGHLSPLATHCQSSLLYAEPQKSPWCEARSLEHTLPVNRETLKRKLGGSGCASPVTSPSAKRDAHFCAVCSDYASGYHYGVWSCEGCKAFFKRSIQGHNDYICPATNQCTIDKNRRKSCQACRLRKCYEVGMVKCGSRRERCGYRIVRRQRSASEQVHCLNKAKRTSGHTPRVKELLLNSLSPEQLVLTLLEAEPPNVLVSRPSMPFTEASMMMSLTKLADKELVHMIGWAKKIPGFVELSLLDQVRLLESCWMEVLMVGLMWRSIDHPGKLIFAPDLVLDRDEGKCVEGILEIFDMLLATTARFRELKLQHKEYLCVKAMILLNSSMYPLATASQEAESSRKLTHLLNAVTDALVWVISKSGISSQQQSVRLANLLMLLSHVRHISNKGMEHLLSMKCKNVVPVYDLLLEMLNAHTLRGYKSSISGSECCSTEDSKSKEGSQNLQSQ
T2 sequence (P19785 whole entry, looked up): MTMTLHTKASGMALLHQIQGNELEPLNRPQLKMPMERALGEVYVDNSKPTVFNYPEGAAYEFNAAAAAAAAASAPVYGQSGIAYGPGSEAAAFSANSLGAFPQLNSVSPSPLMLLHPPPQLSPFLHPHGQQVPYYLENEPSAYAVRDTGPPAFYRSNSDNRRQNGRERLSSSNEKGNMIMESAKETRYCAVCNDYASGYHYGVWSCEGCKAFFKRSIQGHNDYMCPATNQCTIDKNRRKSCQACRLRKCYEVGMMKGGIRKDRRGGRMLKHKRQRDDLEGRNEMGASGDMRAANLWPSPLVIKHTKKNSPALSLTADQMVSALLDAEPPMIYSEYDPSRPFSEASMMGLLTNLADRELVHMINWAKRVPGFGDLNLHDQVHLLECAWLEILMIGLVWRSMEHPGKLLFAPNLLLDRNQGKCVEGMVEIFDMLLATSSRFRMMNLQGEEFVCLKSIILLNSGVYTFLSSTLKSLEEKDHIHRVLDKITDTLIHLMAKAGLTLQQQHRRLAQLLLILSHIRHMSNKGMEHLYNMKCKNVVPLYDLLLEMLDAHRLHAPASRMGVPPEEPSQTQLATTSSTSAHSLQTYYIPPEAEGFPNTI

Take `CC/C(=C(\c1ccccc1)c1cccc(OC(C)=O)c1)c1ccc(OC(C)=O)cc1`: the RBA in [1] was 1.8%. Besides, the Estrogenic effect in assay [2] came to 0; in [3], 61; in [4], 18. Further, the inhibition in [5] came to 9%; in assay [6], 16%; in assay [7], 45%. Moreover, the T/C in assay [8] was found to be 62%; in assay [9], 96%.
Consider `CC/C(=C(\c1ccc(OC(C)=O)cc1)c1cccc(OC(C)=O)c1)c1ccccc1`, for which, in [1], the RBA was found to be 8.7%. Besides, the Estrogenic effect in [2] was found to be 23; in [10], 85; in assay [3] it was 73; in assay [4] it was 35. The inhibition stood at 3% in assay [5], 32% in [6] and 41% in [7]. Moreover, the T/C turned out to be 25% in [8] and 116% in assay [9].
Consider `CC/C(=C(/CC)c1ccc(O)cc1)c1ccc(O)cc1` [DIETHYLSTILBESTROL], for which, in assay [11], the T/C came to 3%.
For the molecule `CC/C(=C(/c1ccc(OC(C)=O)cc1)c1cccc(OC(C)=O)c1)c1ccccc1`, the RBA in [1] came out at 3.5%. Further, the Estrogenic effect in assay [2] worked out at 8; in [10], 66; in assay [3] it was 66; in assay [4] it was 15. Also, the inhibition came to 9% in [5], 33% in assay [6] and 28% in [7]. Also, the T/C in assay [12] was found to be 8%; in assay [13], 110%.
For the molecule `CCC(=C(c1ccc(OC(C)=O)cc1)c1ccc(OC(C)=O)cc1)c1ccccc1`, the Estrogenic effect was 37 in assay [2], 98 in assay [14], 72 in [4] and 85 in assay [15]. For the same molecule, the inhibition in [16] and in [7] was 0% in each case. Further, the results for the T/C in assay [8] and in assay [9] were 7% and 110%, respectively.
For the molecule `CC/C(=C(\c1ccccc1)c1ccc(OC(C)=O)cc1)c1cccc(OC(C)=O)c1`, the relative binding affinity (RBA) in assay [17] is 6.1. The molecule further came in with an Estrogenic effect in assay [4] of 94. In addition, the inhibition in assay [6], in assay [7] and in [18] was 0% in each case. Further, the T/C in assay [8] is 7%; in assay [9], 193%.
`CC/C(=C(/c1ccccc1)c1cccc(OC(C)=O)c1)c1ccc(OC(C)=O)cc1`: in [1], the RBA came out at 4.2%. In addition, the results for the Estrogenic effect in assay [2], in assay [3] and in assay [4] were 18, 92 and 80, respectively. Moreover, the values for the inhibition in assay [6], in assay [16] and in [7] were 0%, 12% and 0%, respectively. Besides, the T/C in assay [8] was determined as 2%; in assay [9], 175%.
The molecule `CC/C(=C(\c1ccccc1)c1ccc(OCCN(C)C)cc1)c1ccccc1.O=C(O)CC(O)(CC(=O)O)C(=O)O` [TAMOXIFEN CITRATE] yielded a T/C in assay [19] of 4%.
For the molecule `CC/C(=C(/c1ccccc1)c1ccc(OC(C)=O)cc1)c1cccc(OC(C)=O)c1`, in assay [1], the RBA amounted to 11.1%. Also, the values for the Estrogenic effect in assay [20], in [2] and in assay [4] were 124, 114 and 81, respectively. Moreover, the T/C came out at 1% in assay [8] and 205% in assay [9].
